How the values were obtained:
[1] = system: HeLa; assay: In vitro anticellular activity expressed as inhibitory concentration for the growth of human uterine cervix carcinoma HeLa S3 cells for a period of 1 hour; type: functional, cell-based
In short: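 HeLa S3 cells seeded at 2 × 10^4/well and precultured 24 h at 37 °C, 5% CO2. Pulse exposure: compound for 1 h, washed with Ca/Mg-free PBS, then grown 71 h in fresh medium. Cells detached with 0.05% trypsin/0.02% EDTA in PBS and counted electronically. IC50 is the concentration giving 50% growth inhibition.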

[2] = system: HeLa; assay: In vitro anticellular activity expressed as inhibitory concentration for the growth of HeLa S3 cells for a period of 72 hour; type: functional, cell-based; conditions: Homo sapiens
In short: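 HeLa S3 cells, 2 × 10^4 per well, precultured 24 h at 37 °C in 5% CO2, then exposed continuously to compound for 72 h. Cells detached with PBS(–) containing 0.05% trypsin and 0.02% EDTA and counted electronically. IC50 is the concentration giving 50% inhibition of cell growth.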

[3] = system: Mus musculus; assay: Treated/Control value was measured in mice(implanted subcutaneously with sarcoma 180 cells) at the dose of 2 mg/kg; type: functional
In short: (§1)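 Adult male ddY mice, five per group, implanted sc at the axillary region with passaged sarcoma 180 cells. Drug given iv starting 1 day after inoculation. Tumor length and width measured; volume = length × width²/2. T/C is mean tumor volume of treated over control. Effective if T/C ≤42% with Mann–Whitney U p < 0.05.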

[4] = system: Mus musculus; assay: Treated/Control value was measured in mice(implanted subcutaneously with sarcoma 180 cells) at the dose of 0.13 mg/kg; type: functional; in short: as §1
[5] = system: Mus musculus; assay: Treated/Control value was measured in mice(implanted subcutaneously with sarcoma 180 cells) at the dose of 8 mg/kg; type: functional; in short: as §1
[6] = system: Mus musculus; assay: Treated/Control value was measured in mice(implanted subcutaneously with sarcoma 180 cells) at the dose of 4 mg/kg; type: functional; in short: as §1

SMILES | IC50 [1] [nM] | IC50 [2] [nM] | T/C [3] | T/C [4] | T/C [5] | T/C [6]
COC(=O)c1c(C)[nH]c2c1C1C(=CC2OC(=O)N2CCN(C)CC2)N(C(=O)/C=C/c2ccc(OC)c(N(C)C)c2)C[C@H]1CBr.Cl (some centres undefined) | 430 | 52 | 0.13 | – | – | –
COC(=O)c1c(C)[nH]c2c1C1C(=CC2OC(=O)N2CCN(C)CC2)N(C(=O)/C=C/c2ccc(OC)c(OCCCN)c2)C[C@H]1CBr.Cl (some centres undefined) | 290 | 30 | – | 0.77 | – | –
COC(=O)c1c(C)[nH]c2c1C1C(=CC2OC(=O)N2CCN(C)CC2)N(C(=O)/C=C/c2ccc(OC)c(N)c2)C[C@H]1CBr.Cl (some centres undefined) | 290 | 30 | – | – | 0.39 | –
COC(=O)c1c(C)[nH]c2c1[C@@]13C[C@@H]1CN(C(=O)/C=C/c1ccc(OC)c(N(C)C)c1)C3=CC2=O | 2.5 | 0.92 | – | – | – | –
COC(=O)c1c(C)[nH]c2c1[C@@]13C[C@@H]1CN(C(=O)/C=C/c1ccc(OC)c(OCCCN)c1)C3=CC2=O | 5.9 | 1.4 | – | – | – | –
C=CCOc1ccc(/C=C/C(=O)N2C[C@H]3C[C@@]34C2=CC(=O)c2[nH]c(C)c(C(=O)OC)c24)cc1 | 39 | 7.5 | – | – | – | –
CCCCCOc1ccc(/C=C/C(=O)N2C[C@H]3C[C@@]34C2=CC(=O)c2[nH]c(C)c(C(=O)OC)c24)cc1 | > 100 | 50 | – | – | – | –
COC(=O)c1c(C)[nH]c2c1[C@@]13C[C@@H]1CN(C(=O)/C=C/c1ccc(NC(=O)OC(C)(C)C)cc1)C3=CC2=O | 4 | 0.56 | – | – | – | –
CCN(CC)c1cc(/C=C/C(=O)N2C[C@H]3C[C@@]34C2=CC(=O)c2[nH]c(C)c(C(=O)OC)c24)ccc1OC | 9.5 | 2.3 | – | – | – | –
COC(=O)c1c(C)[nH]c2c1[C@@]13C[C@@H]1CN(C(=O)/C=C/c1ccc(C)cc1)C3=CC2=O | 33 | 2.3 | – | – | – | –
COC(=O)c1c(C)[nH]c2c1C1C(=CC2OC(=O)N2CCN(CC(=O)NC(C)C)CC2)N(C(=O)/C=C/c2ccc(OC)cc2)C[C@H]1CBr.Cl (some centres undefined) | 1200 | 61 | – | – | 0.12 | –
COC(=O)c1c(C)[nH]c2c1C1C(=CC2OC(=O)N(C)C)N(C(=O)/C=C/c2ccc(OC)c(OCC(=O)O)c2)C[C@H]1CBr (some centres undefined) | 10000 | > 1000 | – | – | – | 0.72
COC(=O)COc1cc(/C=C/C(=O)N2C[C@H]3C[C@@]34C2=CC(=O)c2[nH]c(C)c(C(=O)OC)c24)ccc1OC | 1.3 | 0.86 | – | – | – | –
COC(=O)c1c(C)[nH]c2c1[C@@]13C[C@@H]1CN(C(=O)/C=C/c1ccc(OC)c(OCC(=O)OC(C)(C)C)c1)C3=CC2=O | 7.4 | 2.3 | – | – | – | –
COC(=O)c1c(C)[nH]c2c1[C@@]13C[C@@H]1CN(C(=O)/C=C/c1ccc(N)cc1)C3=CC2=O | 32 | 2.6 | – | – | – | –
COC(=O)c1c(C)[nH]c2c1[C@@]13C[C@@H]1CN(C(=O)/C=C/c1ccc(OC)c(OCCCN=[N+]=[N-])c1)C3=CC2=O | 2 | 0.74 | – | – | – | –
CCCOc1ccc(/C=C/C(=O)N2C[C@H]3C[C@@]34C2=CC(=O)c2[nH]c(C)c(C(=O)OC)c24)cc1 | 51 | 8.3 | – | – | – | –
COC(=O)c1c(C)[nH]c2c1C1C(=CC2OC(=O)N2CCC(N3CCCCC3)CC2)N(C(=O)/C=C/c2ccc(OC)cc2)C[C@H]1CBr.Cl (some centres undefined) | 1000 | 224 | – | – | – | 0.17
COC(=O)c1c(C)[nH]c2c1[C@@]13C[C@@H]1CN(C(=O)/C=C/c1ccc(O)cc1)C3=CC2=O | 19 | 3.5 | – | – | – | –
COC(=O)c1c(C)[nH]c2c1[C@@]13C[C@@H]1CN(C(=O)/C=C/c1ccc(OCc4ccc(OC)cc4)cc1)C3=CC2=O | 13 | 0.81 | – | – | – | –
COC(=O)c1c(C)[nH]c2c1[C@@]13C[C@@H]1CN(C(=O)/C=C/c1ccc(OC)cc1)C3=CC2=O | 7 | 0.94 | – | – | – | –
COC(=O)c1c(C)[nH]c2c1C1C(=CC2OC(=O)N2CCN(C)CC2)N(C(=O)/C=C/c2ccc(OC)cc2)C[C@H]1CBr.Cl (some centres undefined) | 1800 | 37 | – | – | – | 0.2
COC(=O)c1c(C)[nH]c2c1[C@@]13C[C@@H]1CN(C(=O)/C=C/c1ccc(N(C)C)cc1)C3=CC2=O | 12 | 1.6 | – | – | – | –
CCN(CC)c1cc(/C=C/C(=O)N2C[C@@H](CBr)C3C2=CC(OC(=O)N2CCN(C)CC2)c2[nH]c(C)c(C(=O)OC)c23)ccc1OC.Cl (some centres undefined) | 2100 | 280 | – | – | 0.2 | –
CCc1ccc(/C=C/C(=O)N2C[C@H]3C[C@@]34C2=CC(=O)c2[nH]c(C)c(C(=O)OC)c24)cc1 | 51 | 3.8 | – | – | – | –
COC(=O)c1c(C)[nH]c2c1[C@@]13C[C@@H]1CN(C(=O)/C=C/c1ccc(OC)c(N)c1)C3=CC2=O | 2.1 | 0.53 | – | – | – | –
COC(=O)c1c(C)[nH]c2c1[C@@]13C[C@@H]1CN(C(=O)c1cc4cc(OC)c(OC)c(OC)c4[nH]1)C3=CC2=O | 0.5 | 0.16 | – | – | – | –
COC(=O)c1c(C)[nH]c2c1[C@@]13C[C@@H]1CN(C(=O)/C=C/c1ccc(OC)c(OCCCN(C)C)c1)C3=CC2=O | 3 | 1.6 | – | – | – | –

Reference: ChEMBL document CHEMBL1130435, “Synthesis and antitumor activity of duocarmycin derivatives: A-ring pyrrole compounds bearing cinnamoyl groups” (J Med Chem, 1997)
